Results published in ChEMBL document CHEMBL1781977, “Design and synthesis of 3,5-diarylisoxazole derivatives as novel class of anti-hyperglycemic and lipid lowering agents” (Bioorg Med Chem, 2009).
Activity calls are given as the source filed them. No cut-off for these calls is given here.

Assays:
[1] = target: T1, Tyrosine-protein phosphatase non-receptor type 1 (Homo sapiens, UniProt P18031); assay: Inhibition of protein tyrosine phosphatase-1B at 10 uM incubated for 10 mins using pNPP substrate in absence of Triton X-100 by modified Goldstein method
T1 sequence (P18031 whole entry): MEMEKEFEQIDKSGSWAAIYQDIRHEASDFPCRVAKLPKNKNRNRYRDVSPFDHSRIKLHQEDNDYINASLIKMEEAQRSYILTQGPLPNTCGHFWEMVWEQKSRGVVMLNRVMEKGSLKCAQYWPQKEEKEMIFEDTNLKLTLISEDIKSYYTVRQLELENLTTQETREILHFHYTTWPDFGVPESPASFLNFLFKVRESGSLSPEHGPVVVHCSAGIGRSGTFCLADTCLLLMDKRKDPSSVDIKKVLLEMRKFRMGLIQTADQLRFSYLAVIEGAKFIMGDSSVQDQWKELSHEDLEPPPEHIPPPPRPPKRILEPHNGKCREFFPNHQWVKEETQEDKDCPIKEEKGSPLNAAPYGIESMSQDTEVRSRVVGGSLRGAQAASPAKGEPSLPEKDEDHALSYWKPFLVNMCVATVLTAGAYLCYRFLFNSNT
Procedure, shortened: (§1)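 PTP-1B: compound preincubated 10 min with enzyme, with or without 0.01% Triton X-100. Then 10 mM pNPP in 50 mM HEPES pH 7.0 with 1 mM DTT and 2 mM EDTA, 30 min at 37 °C. Stopped with 0.1 N NaOH; absorbance read at 410 nm. p-Nitrophenolate calculated using ε 1.78 × 10⁴ M⁻¹cm⁻¹. Sodium orthovanadate used as reference.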

[2] = organism: Mus musculus; assay: Antihyperglycemic activity in C57BL/Ks db/db mouse assessed as reduction in blood glucose level measured after 3 days relative to control; format: functional
[3] = target: Dipeptidyl peptidase 4 (Homo sapiens) (UniProt P27487); assay: Inhibition of DPP4 assessed as rate of substrate cleavage using Gly-Pro-AMC substrate by spectrofluorometry
Dipeptidyl peptidase 4 (Homo sapiens), sequence (P27487 whole entry, looked up): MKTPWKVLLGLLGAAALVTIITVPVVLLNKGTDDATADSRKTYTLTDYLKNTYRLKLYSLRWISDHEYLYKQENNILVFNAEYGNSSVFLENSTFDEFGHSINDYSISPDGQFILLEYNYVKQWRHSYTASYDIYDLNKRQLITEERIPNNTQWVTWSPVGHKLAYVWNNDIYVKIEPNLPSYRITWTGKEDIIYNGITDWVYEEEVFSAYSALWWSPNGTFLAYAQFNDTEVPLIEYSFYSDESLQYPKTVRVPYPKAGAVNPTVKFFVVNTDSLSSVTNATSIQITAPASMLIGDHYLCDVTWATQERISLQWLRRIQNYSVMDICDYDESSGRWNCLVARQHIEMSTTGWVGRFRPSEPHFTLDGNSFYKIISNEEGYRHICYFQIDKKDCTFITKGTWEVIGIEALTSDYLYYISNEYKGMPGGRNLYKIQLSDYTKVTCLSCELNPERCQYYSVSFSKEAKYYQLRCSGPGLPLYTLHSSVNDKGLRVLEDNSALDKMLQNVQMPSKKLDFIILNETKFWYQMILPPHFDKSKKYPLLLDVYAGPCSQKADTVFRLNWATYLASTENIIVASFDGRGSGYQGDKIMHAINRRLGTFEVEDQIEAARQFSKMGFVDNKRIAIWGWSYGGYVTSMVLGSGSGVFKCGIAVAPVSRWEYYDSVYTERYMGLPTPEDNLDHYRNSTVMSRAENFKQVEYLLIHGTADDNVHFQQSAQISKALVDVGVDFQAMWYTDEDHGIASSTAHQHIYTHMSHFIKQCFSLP
Procedure, shortened: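 DPP-IV activity read by fluorescence at 37 °C, excitation 355 nm and emission 460 nm. Initial rate calculated over the first 15 min as increase in fluorescence intensity.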

[4] = system: Mus musculus; assay: Antidyslipidemic activity in C57BL/Ks db/db mouse assessed as plasma HDL-cholesterol level at 100 mg/kg, po; format: functional
Procedure, shortened: (§2)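 db/db mice (C57BL/KsBom, 12–18 weeks, 5 male and 5 female) dosed orally at 100 mg/kg in 1.0% gum acacia. Blood collected on day 8 for serum lipids. Mean ± SD, n = 5, against vehicle-treated db/db controls; Dunnett's test.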

[5] = system: Rattus norvegicus; assay: Antihyperglycemic activity against sucrose challenged streptozotocin-induced diabetic Sprague-Dawley albino rat assessed as reduction in blood glucose level at 100 mg/kg, po administered 30 mins before sucrose challenge; format: functional
Procedure, shortened: (§3)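 Male Sprague Dawley rats, 160 ± 20 g, fasted overnight, given streptozotocin 60 mg/kg ip in 100 mM citrate pH 4.5. Rats with glucose 144–270 mg/dl at 48 h count as diabetic, 5–6 per group. Dosed 100 mg/kg orally in 1.0% gum acacia. Sucrose 2.5 g/kg given 30 min later. Glucose read at 30–300 min and 24 h. Non-responders excluded.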

[6] = system: Mus musculus; assay: Antidyslipidemic activity in C57BL/Ks db/db mouse assessed as reduction in plasma triglyceride level at 100 mg/kg, po; format: functional; procedure, shortened: as §2
[7] = system: Rattus norvegicus; assay: Antihyperglycemic activity against sucrose challenged streptozotocin-induced diabetic Sprague-Dawley albino rat assessed as reduction in blood glucose level at 50 mg/kg, po administered 30 mins before sucrose challenge; format: functional
Procedure, shortened: (§4)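 Streptozotocin-diabetic Sprague Dawley rats: streptozotocin 60 mg/kg ip in citrate pH 4.5; rats at 144–270 mg/dl after 48 h used. Oral doses of 7.5–100 mg/kg in 1.0% gum acacia, then sucrose 2.5 g/kg. Glucose measured at 30, 60, 90, 120, 180, 240, 300 and 1440 min. ED50 taken from dose response. Mean ± SD, n = 5; Dunnett's test.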

[8] = system: Rattus norvegicus; assay: Antihyperglycemic activity against sucrose challenged streptozotocin-induced diabetic Sprague-Dawley albino rat assessed as reduction in blood glucose level at 15 mg/kg, po administered 30 mins before sucrose challenge; format: functional; procedure, shortened: as §4
[9] = system: Rattus norvegicus; assay: Antihyperglycemic activity against sucrose challenged streptozotocin-induced diabetic Sprague-Dawley albino rat assessed as reduction in blood glucose level at 7.5 mg/kg, po administered 30 mins before sucrose challenge; format: functional; procedure, shortened: as §4
[10] = target: T1, Tyrosine-protein phosphatase non-receptor type 1; assay: Inhibition of protein tyrosine phosphatase-1B at 10 uM incubated for 10 mins using pNPP substrate in presence of 0.01% Triton X-100 by modified Goldstein method; procedure, shortened: as §1
[11] = system: Rattus norvegicus; assay: Antihyperglycemic activity against sucrose challenged streptozotocin-induced diabetic Sprague-Dawley albino rat assessed as reduction in blood glucose level at 25 mg/kg, po administered 30 mins before sucrose challenge; format: functional; procedure, shortened: as §4
[12] = target: T2, Tyrosine-protein phosphatase non-receptor type 1 (Homo sapiens) (UniProt P18031); assay: Inhibition of protein tyrosine phosphatase-1B at 10 uM incubated for 10 mins using pNPP substrate by modified Goldstein method; design: Activity: scale not given: the % may be the effect or the level left; procedure, shortened: as §1
T2 sequence (whole entry): T1 sequence (P18031 whole entry)

[13] = system: Mus musculus; assay: Antihyperglycemic activity in C57BL/Ks db/db mouse assessed as reduction in blood glucose level at 100 mg/kg, po measured 6 days post dose by postprandial glucose tolerance test; format: functional; conditions: 144 h
Procedure, shortened: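 C57BL/KsBom-db mice, 12–18 weeks, 40–50 g, 5 male and 5 female, at 23 °C with 12/12 h light cycle. Treated orally at 100 mg/kg, vehicle 1.0% gum acacia. Day 6 postprandial test: glucose at −0.5 h and 0 h, then at 1, 2, 3, 4 and 6 h after dosing.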

[14] = system: Rattus norvegicus; assay: Antihyperglycemic activity against sucrose challenged streptozotocin-induced diabetic Sprague-Dawley albino rat assessed as reduction in blood glucose level administered orally 30 mins before sucrose challenge; format: functional; conditions: po; procedure, shortened: as §4
[15] = system: Mus musculus; assay: Antihyperglycemic activity in C57BL/Ks db/db mouse assessed as reduction in blood glucose level at 100 mg/kg, po measured 10 days post dose by postprandial glucose tolerance test; format: functional; conditions: 240 h, in the assay text read “oral glucose tolerance test” for “postprandial glucose tolerance test”
Procedure, shortened: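 db/db mice (C57BL/KsBom, 12–18 weeks, 40–50 g) given 100 mg/kg orally, vehicle 1.0% gum acacia. Day 10 OGTT after overnight fast: glucose at −30 min and drug given, then glucose at 0 min. Glucose 3 g/kg given, with readings at 30, 60, 90 and 120 min.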

[16] = system: Rattus norvegicus; assay: Antihyperglycemic activity in Charles Foster/Wistar albino rat assessed as reduction in blood glucose level at 100 mg/kg, po administered 30 mins before sucrose challenge; format: functional
Procedure, shortened: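 Male Charles Foster/Wistar rats, 160 ± 20 g, fasted 16 h; animals with glucose 60–80 mg/dl used, 5–6 per group. Given 100 mg/kg orally as suspension in 1.0% gum acacia (controls vehicle alone). Sucrose 10.0 g/kg orally 30 min later. Glucometer readings at 30, 60, 90, 120 min. Percent activity derived from AUC of treated versus control groups.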

[17] = system: Rattus norvegicus; assay: Antihyperglycemic activity against sucrose challenged streptozotocin-induced diabetic Sprague-Dawley albino rat assessed as reduction in blood glucose level at 100 mg/kg, po administered 30 mins before sucrose challenge measured after 24 hrs; format: functional; procedure, shortened: as §3
[18] = system: Mus musculus; assay: Antidyslipidemic activity in C57BL/Ks db/db mouse assessed as reduction in plasma cholesterol level at 100 mg/kg, po; format: functional; procedure, shortened: as §2
[19] = system: Rattus norvegicus; assay: Antihyperglycemic activity against sucrose challenged streptozotocin-induced diabetic Sprague-Dawley albino rat assessed as reduction in blood glucose level at 100 mg/kg, po administered 30 mins before sucrose challenge measured after 5 hrs; format: functional; procedure, shortened: as §3
[20] = target: T3, Peroxisome proliferator-activated receptor gamma (Homo sapiens) (UniProt P37231); assay: Activation of PPARgamma by receptor transactivation assay
T3 sequence (whole entry): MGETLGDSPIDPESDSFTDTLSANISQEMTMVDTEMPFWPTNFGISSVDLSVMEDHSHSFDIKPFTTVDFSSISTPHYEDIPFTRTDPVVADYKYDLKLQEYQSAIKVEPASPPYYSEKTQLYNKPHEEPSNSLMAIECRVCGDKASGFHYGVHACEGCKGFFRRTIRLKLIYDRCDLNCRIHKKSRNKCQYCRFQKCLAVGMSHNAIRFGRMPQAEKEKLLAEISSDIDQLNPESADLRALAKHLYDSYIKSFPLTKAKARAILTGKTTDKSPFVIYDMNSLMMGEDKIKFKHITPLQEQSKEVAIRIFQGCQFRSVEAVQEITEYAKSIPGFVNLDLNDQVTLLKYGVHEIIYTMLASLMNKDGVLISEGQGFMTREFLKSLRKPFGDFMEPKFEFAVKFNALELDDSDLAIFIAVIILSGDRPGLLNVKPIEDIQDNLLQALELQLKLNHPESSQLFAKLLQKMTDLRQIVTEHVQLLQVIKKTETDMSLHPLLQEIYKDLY

COc1ccc(-c2cc(-c3ccccc3)no2)c(OCC(O)CN2CCCC2)c1 (configuration not stated)
IC50 [1]: 3.4 µM | inhibition (INH) [2]: 15.7% | inhibition [3]: inactive | Activity [4]: 1.8% | inhibition in vivo at 100 mg/kg [5]: 18.5% | inhibition in vivo at 100 mg/kg [6]: -8.5% | inhibition in vivo at 50 mg/kg [7]: 17.9% | inhibition in vivo at 15 mg/kg [8]: 11.6% | inhibition in vivo at 7.5 mg/kg [9]: 8.4% | IC50 [10]: 4.2 µM | inhibition in vivo at 25 mg/kg [11]: 13.8% | Activity [12]: 86.2% | inhibition in vivo at 100 mg/kg [13]: 15.9% | ED50 [14]: 80.2 mg/kg | inhibition in vivo at 100 mg/kg [15]: 15.5% | inhibition in vivo at 100 mg/kg [16]: 26.8% | inhibition in vivo at 100 mg/kg [17]: 17.6% | inhibition in vivo at 100 mg/kg [18]: -9.8% | inhibition in vivo at 100 mg/kg [19]: 18.5%

COc1ccc(-c2cc(-c3ccccc3)no2)c(OCCN2CCCCC2)c1
IC50 [1]: 8.8 µM | inhibition (INH) [2]: 18.5% | inhibition [3]: inactive | Activity [4]: 1.3% | inhibition in vivo at 100 mg/kg [5]: 20.7% | inhibition in vivo at 100 mg/kg [6]: -7.5% | inhibition in vivo at 50 mg/kg [7]: 16.7% | inhibition in vivo at 15 mg/kg [8]: 12.6% | inhibition in vivo at 7.5 mg/kg [9]: 9.8% | IC50 [10]: 9 µM | inhibition in vivo at 25 mg/kg [11]: 14% | inhibition [12]: 76.3% | inhibition in vivo at 100 mg/kg [13]: 17.4% | ED50 [14]: 64.5 mg/kg | inhibition in vivo at 100 mg/kg [15]: 16.1% | inhibition in vivo at 100 mg/kg [16]: 27.6% | Activity [20]: inactive | inhibition in vivo at 100 mg/kg [17]: 18.7% | inhibition in vivo at 100 mg/kg [18]: -12.2% | inhibition in vivo at 100 mg/kg [19]: 17.6%

CCN(CC)CCOc1cc(OC)ccc1-c1cc(-c2ccccc2)no1
IC50 [1]: 2.97 µM | inhibition (INH) [2]: 21% | inhibition [3]: inactive | Activity [4]: 3.9% | inhibition in vivo at 100 mg/kg [5]: 25.4% | inhibition in vivo at 100 mg/kg [6]: -12% | inhibition in vivo at 50 mg/kg [7]: 21.7% | inhibition in vivo at 15 mg/kg [8]: 15.5% | inhibition in vivo at 7.5 mg/kg [9]: 10.3% | IC50 [10]: 2.9 µM | inhibition in vivo at 25 mg/kg [11]: 19.5% | inhibition [12]: 94.7% | inhibition in vivo at 100 mg/kg [13]: 22.6% | ED50 [14]: 45.3 mg/kg | inhibition in vivo at 100 mg/kg [15]: 21.5% | inhibition in vivo at 100 mg/kg [16]: 29.9% | inhibition in vivo at 100 mg/kg [17]: 25.7% | inhibition in vivo at 100 mg/kg [18]: -14.5% | inhibition in vivo at 100 mg/kg [19]: 26.9%

COc1ccc(-c2cc(-c3ccccc3)no2)c(OCCN2CCCC2)c1
IC50 [1]: 1.5 µM | inhibition (INH) [2]: 22.8% | inhibition [3]: inactive | Activity [4]: 3% | inhibition in vivo at 100 mg/kg [5]: 27.7% | inhibition in vivo at 100 mg/kg [6]: -10.5% | inhibition in vivo at 50 mg/kg [7]: 18.5% | inhibition in vivo at 15 mg/kg [8]: 13.7% | inhibition in vivo at 7.5 mg/kg [9]: 11.5% | IC50 [10]: 1.51 µM | inhibition in vivo at 25 mg/kg [11]: 15.2% | inhibition [12]: 99.2% | inhibition in vivo at 100 mg/kg [13]: 21.4% | ED50 [14]: 54.8 mg/kg | inhibition in vivo at 100 mg/kg [15]: 21.6% | inhibition in vivo at 100 mg/kg [16]: 36.9% | inhibition in vivo at 100 mg/kg [17]: 28.7% | inhibition in vivo at 100 mg/kg [18]: -17.6% | inhibition in vivo at 100 mg/kg [19]: 27.7%
